{"data": "Published values collected from several papers", "BRAF V600E": "Serine/threonine-protein kinase B-raf (BRAF, Homo sapiens, UniProt P15056, V600E)", "BRAF": "Serine/threonine-protein kinase B-raf (BRAF, Homo sapiens, UniProt P15056)", "note": "Protocols differ between the studies behind these lines."}
{"Compound": "Cc1ccc(C(CS(=O)(=O)c2ccccc2)=NNc2nc(C)c(N=Nc3cccc(C)c3)s2)cc1", "target": "BRAF V600E", "read-out": "enzyme activity", "action": "inhibitor", "technique": "ATP luminescence", "concentration": "0.1 µM", "measurement": "inhibition", "result": "63%"}
{"Compound": "COc1ccc2cc(OCC3(C(=O)O)CN(C(=O)c4ccc(F)cc4)C3)ccc2c1", "target": "BRAF", "read-out": "cell-free assay", "technique": "competition with immobilised ligand", "concentration": "1 µM", "measurement": "remaining binding", "result": "93%"}
{"Compound": "Cc1ccc(C(CS(=O)(=O)c2ccccc2)=NNC2=NC(=O)C(=NNc3ccccc3)S2)cc1", "target": "BRAF V600E", "read-out": "enzyme activity", "action": "inhibitor", "technique": "ATP luminescence", "concentration": "1 µM", "measurement": "inhibition", "result": "67%"}
{"Compound": "N[C@@H]1CCN(c2nccc(-c3cnn4ncccc34)n2)C1", "target": "BRAF V600E", "read-out": "binding", "concentration": "1 µM", "measurement": "remaining binding", "result": "97%"}
{"Compound": "COc1ccc(-c2csc(NN=C(CS(=O)(=O)c3ccccc3)c3ccc(F)cc3)n2)cc1", "target": "BRAF V600E", "read-out": "enzyme activity", "action": "inhibitor", "technique": "ATP luminescence", "concentration": "10 µM", "measurement": "inhibition", "result": "89%"}
{"Compound": "CNCc1ccccc1-c1csc([C@@H](C)Nc2nc(C)nc3cc(OC)c(OC)cc23)c1", "target": "BRAF V600E", "read-out": "cell-free assay", "technique": "competition with immobilised ligand", "concentration": "1 µM", "measurement": "remaining binding", "result": "100%"}
{"Compound": "O=C1NC(=O)c2cc(Nc3ccc(F)cc3)c(Nc3ccc(F)cc3)cc21", "target": "BRAF", "read-out": "cell-free assay", "concentration": "0.5 µM", "measurement": "remaining signal", "result": "94.2%"}
{"Compound": "Cc1cnn2ncc(-c3ccnc(N(C)C)n3)c2c1", "target": "BRAF V600E", "read-out": "binding", "concentration": "1 µM", "measurement": "remaining binding", "result": "91%"}
{"Compound": "O=C(Nc1cnn(-c2csc(C(=O)NC3COC3)c2)c1)Nc1c(F)cccc1Cl", "target": "BRAF", "read-out": "enzyme activity", "action": "inhibitor", "concentration": "5 µM", "measurement": "remaining activity", "result": "99.9%"}
{"Compound": "c1nc2c(Nc3ccc4c(c3)OCCO4)nc(Nc3ccc4c(c3)OCCO4)nc2[nH]1", "target": "BRAF", "read-out": "enzyme activity", "action": "inhibitor", "concentration": "10 µM", "measurement": "activity vs control", "result": "92%"}
{"Compound": "Cc1ccc(C(CS(=O)(=O)c2ccccc2)=NN=C2N=C(c3ccc(Br)cc3)CS2)cc1", "target": "BRAF V600E", "read-out": "enzyme activity", "action": "inhibitor", "technique": "ATP luminescence", "concentration": "0.1 µM", "measurement": "inhibition", "result": "61%"}
{"Compound": "CNC(=O)c1ccc(Nc2ncc(C(F)(F)F)c(NCc3nccnc3N(C)S(C)(=O)=O)n2)cc1", "target": "BRAF V600E", "read-out": "cell-free assay", "technique": "competition with immobilised ligand", "concentration": "0.1 µM", "measurement": "remaining binding", "result": "100%"}
{"Compound": "NC(=S)NN=C(CS(=O)(=O)c1ccccc1)c1ccc(F)cc1", "target": "BRAF V600E", "read-out": "enzyme activity", "action": "inhibitor", "technique": "ATP luminescence", "concentration": "10 µM", "measurement": "inhibition", "result": "92%"}
{"Compound": "Cn1nc(C(=O)NCc2ccc(C(=O)O)cc2)cc1-c1ccc2[nH]ccc2c1", "target": "BRAF", "read-out": "cell-free assay", "technique": "competition with immobilised ligand", "concentration": "0.1 µM", "measurement": "remaining binding", "result": "74%"}
{"Compound": "CC(C)(C)c1nc(-c2cccc(NS(=O)(=O)c3c(F)cccc3F)c2F)c(-c2ccnc(N)n2)s1", "target": "BRAF", "read-out": "enzyme activity", "action": "inhibitor", "technique": "radiometric", "concentration": "1 µM", "measurement": "activity vs control", "result": "5%"}
{"Compound": "COc1ccc2c(c1)O[C@H](c1ccc(OC)c(OC)c1)C[C@@H]2NC(=O)C1(c2ccc3c(c2)OC(F)(F)O3)CC1", "target": "BRAF V600E", "read-out": "cell-free assay", "technique": "competition with immobilised ligand", "concentration": "1 µM", "measurement": "remaining binding", "result": "93%"}
{"Compound": "Nc1ncnc2occ(-c3ccc(NC(=O)Nc4cc(C(F)(F)F)ccc4F)cc3)c12", "target": "BRAF V600E", "read-out": "cell-free assay", "concentration": "20 µM", "measurement": "remaining signal", "result": "0.05%"}
{"Compound": "O=C(Nc1cccnn1)N1CCC(=Cc2cccc(Oc3ccc(C(F)(F)F)cn3)c2)CC1", "target": "BRAF V600E", "read-out": "cell-free assay", "technique": "competition with immobilised ligand", "concentration": "1 µM", "measurement": "remaining binding", "result": "100%"}
{"Compound": "Cc1ccc(C(=O)Nc2ccc(CN3CCN(C)CC3)c(C(F)(F)F)c2)cc1C#Cc1cnc2cccnn12", "target": "BRAF", "read-out": "cell-free assay", "concentration": "23.5 nM", "measurement": "remaining signal", "result": "15%"}
